Screens deposited in PubChem by several laboratories.
Hits are enriched below; roughly 2.9% of the tested compounds scored in any of these assays.
proKLK7 act = activators of human kallikrein-7 zymogen. AID 652039. P49862. purified proKLK7, EDANS-DABCYL substrate fluorescence; 100% is mature enzyme control, 0% vehicle. activation, % at 7 µM. 370,000 tested, 0.9% active;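 active = activation above the mean of all tested compounds plus 3 SD, computed per campaign excluding outliers beyond control limits, cut at about 13% in these data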
RanGTP-Imp inh = disruptors of Ran-importin-beta complex formation – biochemical, FRET, CFP-Ran, YFP-importin-beta, homogeneous, primary screen; cell-free CFP-Ran/YFP-importin-beta FRET ratio; inhibition, % (no concentration beside the values); 300,000 tested, 1.1% active; AID 2216;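 active = more than half of the replicate wells show a fall in the fluorescence ratio signal beyond about 16%, limit read from the data, passing the limit was not always enough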;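 note: 0% = DMSO wells and 100% = Ran loaded with GDP instead of GTP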
Runt-CBFb FRET = inhibitors of human RUNX1 Runt domain binding to CBFb; 220,000 tested, 0.46% active; Cerulean-Runt/Venus-CBFb FRET ratio 530/480, 1 h; Q01196+Q13951; AID 1496; inhibition, % at 20 µM;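 active = inhibition over about 50% at 20 µM in the single-dose screen, limit read from the data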;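 note: 0% = DMSO wells and 100% = excess unlabeled CBFb competitor control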
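test system = Cerulean-Runt domain fusion protein, energy donor | probe or stimulus = Venus-CBFb binding partner, 100 nM | incubation = two 1 h room-temperature incubations shielded from light | detection = fluorescence energy transfer, 422 nm excitation, 530/480 nm emission | measure = loss of energy transfer signal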
Wee1 degr inh = human Wee1 degradation inhibition, primary screen; P30291; HeLa Luc-Wee1K328M stability, luciferase luminescence; 100% = proteasome inhibitor MG132 effect; reporter increase, % at 5 µM; 220,000 tested, 1.2% active;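 active = activation above the mean of all tested compounds plus 3 SD, set per screening run, cut at about 8.8% in these data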;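 note: cells exposed to compound for 20 h before luminescence read; 0% = DMSO alone and 100% = MG132 at 30 µM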
Target sequence (P30291 whole entry K328M): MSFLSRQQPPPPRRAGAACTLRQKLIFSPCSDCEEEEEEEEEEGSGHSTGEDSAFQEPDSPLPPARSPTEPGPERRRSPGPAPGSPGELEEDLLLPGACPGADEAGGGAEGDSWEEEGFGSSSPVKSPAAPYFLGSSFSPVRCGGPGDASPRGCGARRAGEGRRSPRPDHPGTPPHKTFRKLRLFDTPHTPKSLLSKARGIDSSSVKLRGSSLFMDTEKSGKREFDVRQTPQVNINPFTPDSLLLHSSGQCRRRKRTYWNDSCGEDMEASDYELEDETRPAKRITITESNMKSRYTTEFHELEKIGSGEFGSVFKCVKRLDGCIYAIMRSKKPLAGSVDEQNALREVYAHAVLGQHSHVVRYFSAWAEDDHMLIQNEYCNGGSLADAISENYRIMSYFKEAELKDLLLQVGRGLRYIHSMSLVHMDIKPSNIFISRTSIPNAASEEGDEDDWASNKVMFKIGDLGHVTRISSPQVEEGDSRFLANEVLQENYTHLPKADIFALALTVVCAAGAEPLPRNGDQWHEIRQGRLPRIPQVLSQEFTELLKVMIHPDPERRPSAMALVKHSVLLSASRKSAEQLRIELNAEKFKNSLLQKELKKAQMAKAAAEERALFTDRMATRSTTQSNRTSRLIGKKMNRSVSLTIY
Runt-SMMHC FRET = inhibitors of human RUNX1 Runt domain binding to CBFb-SMMHC; AID 1434; Cerulean-Runt/Venus-CBFb-SMMHC FRET ratio 530/480, 1 h; inhibition, % at 20 µM; 220,000 tested, 0.74% active; Q01196+Q13951;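 active = mean inhibition across duplicate retests at 20 µM reaching about 50%, limit read from the data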;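 note: 0% = DMSO wells and 100% = wells with excess untagged CBFb-SMMHC; inhibitors lower the FRET ratio by blocking Runt binding to CBFb-SMMHC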
AI-2 QS modul = modulates the Vibrio harveyi AI-2 quorum sensing system; 300,000 tested, 0.4% active; Vibrio harveyi JMH597 AI-2 luminescence/OD600 ratio, 9 h; stronger effect = lower value; strain lacks LuxN and CqsS sensors; 0 = neutral-control median; activity change, % at 7.5 µM; in the data active = activity change below about -75%, passing the limit was not always enough;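 note: luminescence divided by OD600 gain over 9 h not by final OD600 alone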
Active calls of the source: *; nt = not tested or not shown.

SMILES	proKLK7 act	RanGTP-Imp inh	Runt-CBFb FRET	Wee1 degr inh	Runt-SMMHC FRET	AI-2 QS modul
O=C(/C=C/c1c[nH]c2ccccc12)c1c(O)n(CCc2ccccc2)c(=O)[nH]c1=O	-0.1	30.9*	-56.5	-1.9	-89.6	19.6
O=S(=O)(NC1CCCCC1)OCC(Cl)(Cl)Cl	0.4	-3.3	nt	nt	nt	17.8
N#Cc1c(Cl)nc(Cl)c2c1CCN(Cc1ccccc1)C2	5.6	-0.2	22.1	3.1	60.8*	13.5
CC(C)CCNC(=O)c1c(N)n(Cc2ccc3c(c2)OCO3)c2nc3ccccc3nc12	-1.1	77.2*	6.4	4.1	33.5	15.7
COC(=O)C1=C(c2ccc(F)cc2OCc2ccccc2)C[C@@H]2CC[C@H]1N2C(=O)NCc1ccc([N+](=O)[O-])cc1	0.1	nt	nt	nt	nt	nt
CC1Oc2cc3c(-c4c(O)cc(O)c5c(O)c6c(cc45)OC(C)C(C)C6=O)c(O)cc(O)c3c(O)c2C(=O)C1C (stereo not given)	nt	-1.0	-28.0	3.9	-196.3	-88.5*
COCCNC(=O)c1c(NC(=O)c2ccc(Br)o2)n(Cc2ccccc2)c2nc3ccccc3nc12	-5.5	58.4*	15.8	0.6	nt	11.5
CCOC(=O)c1c(C)n(Cc2ccco2)c2ccc(OC)cc12	-0.9	2.6	1.3	1.8	1.6	-9.9
CCC(=NCc1ccco1)c1c(O)n(C2CCCCC2)c(=O)[nH]c1=O	0.8	0.5	37.5	-1.4	101.7*	34.2
NC(Cc1ccc(F)cc1)c1csc(Nc2ncccn2)n1 (stereo not given)	-0.2	nt	nt	nt	nt	nt
COCCCNC(=O)c1c(N)n(Cc2ccco2)c2nc3ccccc3nc12	-68.3	71.9*	75.9*	1.1	81.0*	8.0
COC(=O)C1=C(c2ccc(C(C)=O)cc2)C[C@@H]2CC[C@H]1N2C(=O)NCCCOC(C)C	-0.7	nt	nt	nt	nt	nt
CC(C)CNC(=O)c1c(N)n(Cc2ccc3c(c2)OCO3)c2nc3ccccc3nc12	-2.7	1.2	14.5	-0.9	55.7*	-3.9
Oc1ccccc1-[n+]1c(-c2ccccc2)cc(-c2ccccc2)cc1-c1ccccc1	0.0	7.7	nt	nt	nt	2.4
COC(=O)c1c2[n+](cc3cc(OC)c(OC)cc13)CCc1cc(OC)c(OC)cc1-2	0.0	-3.5	nt	nt	nt	11.6
Cn1c(O)c(/C=N/NC(=O)c2ccncc2)c(=O)n(C)c1=S	-0.4	3.0	44.5	-2.3	81.1*	0.5
Nc1c(C(=O)NCC2CCCO2)c2nc3ccccc3nc2n1Cc1ccco1 (stereo not given)	-27.4	63.7*	36.3	-2.6	81.0*	30.8
Nc1c(C(=O)NC2CCCC2)c2nc3ccccc3nc2n1CC1CCCO1 (stereo not given)	-64.0	97.3*	22.0	5.5	82.0*	20.4
O=C(NCCN1CCC2(CC1)C(=O)NCN2c1ccccc1)c1ccc(Cl)cc1	0.3	nt	nt	nt	nt	nt
CC(C)CNC(=O)c1c(N)n(Cc2ccco2)c2nc3ccccc3nc12	-3.6	-1.2	79.2*	-1.0	nt	5.8
O=C(N/N=C/c1c(O)n(-c2ccccc2)c(=S)[nH]c1=O)c1ccccc1	-1.2	3.1	13.6	0.0	23.3	28.2
CCOC(=O)c1c(N)n(Cc2ccc(OC)cc2)c2nc3ccccc3nc12	-25.1	11.6	46.9	-0.2	110.5*	17.6
COC(=O)C(O)(c1ccc(NC(=O)Oc2ccccc2)cc1)C(F)(F)F (stereo not given)	0.1	1.7	-3.4	1.3	3.0	-76.1*
C[C@H](NC(=O)OCc1ccccc1)C(=O)NC(Cc1ccccc1)P(=O)(Oc1ccccc1)Oc1ccccc1 (stereo not given in full)	-0.3	nt	nt	nt	nt	nt
COc1ccc(NC2=NCC(C)S2)cc1 (stereo not given)	0.3	0.2	0.1	2.1	-3.9	0.6
SMILES	proKLK7 act	RanGTP-Imp inh	Runt-CBFb FRET	Wee1 degr inh	Runt-SMMHC FRET	AI-2 QS modul
O=c1[nH]c(=O)n(Cc2ccc(F)cc2)c(O)c1C=NCC1CCCO1 (stereo not given)	0.1	6.0	-1.3	8.9*	-3.0	16.0
c1ccc(-c2ccc(CN3Cc4ccccc4-n4nncc4C3)cc2)cc1	0.0	nt	nt	nt	nt	nt
CCCC(=O)OCC[N+](C)(C)C	0.4	-0.3	-1.7	9.4*	2.6	13.4
O=C1NC(=O)N(Cc2ccccc2)C(=O)/C1=C/N1CCCc2ccccc21	-1.8	30.4*	17.0	-3.6	18.0	8.4
CC1c2ccccc2-n2nncc2CN1C (stereo not given)	-0.3	nt	nt	nt	nt	nt
CCOC(=O)c1ccc(N=Cc2c(O)n(-c3ccc(OC)cc3)c(=S)[nH]c2=O)cc1	-0.9	-2.0	8.5	-4.2	-1.8	-7.4
CNc1cc(Cl)c2nonc2c1[N+](=O)[O-]	0.9	-1.4	36.3	2.2	22.5	-90.4*
O=S1(=O)CC2(N3CCOCC3)CCCCC21 (stereo not given)	-0.7	6.0	-0.2	1.5	-4.9	16.7
COC(=O)C1=C(c2ccc(F)cc2OCc2ccccc2)C[C@@H]2CC[C@H]1N2C(=O)N1CCOCC1	1.1	nt	nt	nt	nt	nt
CCOP(=O)(OCC)C(C)(C)NC(=O)C(Cl)(Cl)Cl	-0.9	84.5*	0.1	4.0	-0.3	19.0
O=C(NC(C(Cl)Cl)N1CCOCC1)c1ccccc1 (stereo not given)	-0.8	22.1*	-0.8	1.5	-2.1	16.2
COc1cc(O)c(C(=O)O)c(-c2cc(O)c(O)cc2C)c1	-0.6	1.0	19.3	nt	58.4*	-6.2
O=C(N/N=C/c1c(O)n(C2CC2)c(=S)[nH]c1=O)c1ccccc1O	-1.0	0.2	41.9	-1.7	73.0*	4.8
CCOc1cc2c(cc1OCC)-n1cccc1C(c1ccc(C(C)C)cc1)NC2 (stereo not given)	-0.6	-0.6	nt	nt	nt	14.5
C1=C(CCNCc2ccccc2)CCCC1	0.4	-4.0	1.7	9.3*	9.2	6.9
C[C@H]1CC[C@@H]2[C@@H](C)[C@H]3[C@H](C[C@H]4[C@@H]5CC=C6C[C@@H](O[C@@H]7O[C@H](CO)[C@H](O)[C@H](O[C@@H]8O[C@H](CO)[C@@H](O)[C@H](O)[C@H]8O)[C@H]7O[C@@H]7O[C@@H](C)[C@H](O)[C@@H](O)[C@H]7O)CC[C@]6(C)[C@H]5CC[C@]34C)N2C1	0.8	16.7*	8.4	8.5	23.6	22.4
O=c1[nH]c(=O)n(-c2ccc(Cl)cc2)c(O)c1C=Nc1ccc(S(=O)(=O)Nc2nccs2)cc1	0.4	-2.2	-4.8	-0.3	-17.1	-77.9*
Clc1ccccc1CNC1CN2CCC1CC2 (stereo not given)	0.4	-3.8	-1.5	11.3*	2.3	9.0
O=C(Nc1ccccc1)N1CC2CC(C1)c1cccc(=O)n1C2 (stereo not given)	-0.6	8.1	0.4	-0.7	-2.4	17.1
CCOC(=O)c1c(C)n(CCOC)c2ccc(O)cc12	-0.3	-1.2	-0.3	9.0*	-0.1	-5.8
Cc1ccc(N)c(C(=O)c2ccc(Br)cc2)c1	-0.2	4.0	-4.0	9.9*	-1.1	23.4
CCCCOC(=O)c1ccccc1C(=O)OCCCC	0.1	nt	nt	nt	nt	nt
